Rows were chosen to be rich in hits. Some 1.2% of all compounds tested hit in one or more screens of this group.
S1P3 agonist – human S1P3 receptor agonists, primary screen, cell-based, primary and confirmation, NFAT-BLA reporter; S1P3 NFAT-BLA reporter cells, agonism, FRET ratio; relative to 1 µM S1P, basal subtracted; activation, % at 4.5 µM; hit rate 0.1% among 60,000; AID 373, 2006;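 active = activation above the screen-wide mean plus 3 SD, cut at about 4.5% in these data, passing the limit was not always enough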
Target sequence (Q99500 whole entry, looked up): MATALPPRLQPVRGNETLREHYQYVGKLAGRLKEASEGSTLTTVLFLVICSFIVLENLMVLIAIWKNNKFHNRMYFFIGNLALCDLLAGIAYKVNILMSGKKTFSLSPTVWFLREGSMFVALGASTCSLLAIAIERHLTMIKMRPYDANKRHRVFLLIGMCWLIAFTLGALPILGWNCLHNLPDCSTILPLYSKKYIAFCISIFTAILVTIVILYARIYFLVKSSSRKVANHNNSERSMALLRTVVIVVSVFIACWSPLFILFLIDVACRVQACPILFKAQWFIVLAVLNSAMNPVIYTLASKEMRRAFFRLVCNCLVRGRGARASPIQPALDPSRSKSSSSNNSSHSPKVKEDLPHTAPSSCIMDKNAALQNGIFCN
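Material: Human S1P3 NFAT-BLA reporter CHO cells | Incubation: Overnight plating, 4 h compound 37 °C, 2 h substrate RT | Signal: FRET β-lactamase substrate fluorescence, excitation 405 nm, 460/535 nm emission ratio, background-subtracted | Compound: 4.5 µM final, single dose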
ROCK2 blocker – inhibitors of human ROCK2 kinase, primary screen, biochemical, high-throughput, luminescence. hit rate 0.35% among 60,000. Rho-associated protein kinase 2 (Homo sapiens), O75116. purified ROCK2, Kinase-Glo ATP depletion luminescence. AID 604, 2007. inhibition, % at 6 µM;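 active = inhibition above the screen-wide mean inhibition plus 3 SD, cut at about 18% in these data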
JNK3 blocker – JNK3 kinase activity inhibitors, primary screen, biochemical, human, purified enzyme; hit rate 0.61% among 60,000; HTS; AID 746, 2007; inhibition, % at 8 µM; Mitogen-activated protein kinase 10 (Homo sapiens), P53779; in the data active = inhibition above about 17%
S1P1 ag-PAM – S1P1 agonists and agonism potentiators, primary screen, cell-based, primary and confirmation screens, CRE-bla reporter; Sphingosine 1-phosphate receptor 1 (Homo sapiens), P21453; S1P1 CRE-bla cells, forskolin, beta-lactamase FRET, potentiator mode; S1P1 agonist co-added at EC20, 2 nM; 100% = saturating reference agonist, 0% = basal; activation, % at 9.5 µM; hit rate 0.57% among 56,000; AID 449, 2006;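 active = activation above a cutoff set at the mean activation of all tested compounds plus 3 SD, cut at about 54% in these data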;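 also: forskolin at 4 µM as EC80 and the EC20 agonist is SEW2871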
MMP13 inh – human MMP13 inhibitors, primary screen, biochemical, FRET peptide cleavage; Collagenase 3 (Homo sapiens), P45452; MMP-13 fTHP FRET cleavage, Mca fluorescence; inhibition, % at 4 µM; hit rate 0.07% among 65,000; AID 570, 2006;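 active = inhibition above the mean of compound-free control plate wells plus 3 SD, cut at about 14% in these data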
PKA kinase inh – inhibitors of human PKA kinase activity, primary screen, biochemical, ATP-depletion luminescence, Kemptide substrate. hit rate 0.1% among 65,000. PKA Kemptide phosphorylation, Kinase-Glo ATP luminescence. inhibition, % at 6 µM. cAMP-dependent protein kinase catalytic subunit alpha (Homo sapiens), P17612. AID 524, 2006;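 active = inhibition above the screen-wide mean inhibition plus 3 SD, cut at about 21% in these data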
Of the large screens only hits and unclear results are named; the others gave an inactive call.

C/C(NC1CCCC1)=C(/C#N)C(N)=O	JNK3 blocker 31.9
O=c1c2ccccc2c(C=NCCO)c(O)n1-c1ccccc1	MMP13 inh 15.1
COC(=O)c1c(-c2cccs2)csc1NC(=O)CN1CCOCC1	JNK3 blocker 23.2
NC(=O)c1c(NC(=O)Cc2cccs2)sc2c1CCC2	JNK3 blocker 31.4
N#CC1=C(N)Oc2cc(O)ccc2C1c1ccncc1 (configuration not stated)	ROCK2 blocker 20.9
NCCCCCc1nnc(SCC(=O)c2ccc(Cl)cc2)o1	none
Cc1cccc(Cn2cnc3c(nnn3Cc3ccc(Cl)cc3)c2=O)c1	none
Cc1ccc(Cn2nnc3c(=O)n(Cc4cccc(C)c4)cnc32)cc1	MMP13 inh 14.0
O=C(COc1ncnc2ccc(Br)cc12)Nc1ccc(N2CCOCC2)cc1	none
O=C1CC(NCc2ccc3c(c2)OCO3)C(=O)N1Cc1ccc2c(c1)OCO2 (configuration not stated)	none
Cc1nn(Cc2ccc(Cl)c(Cl)c2)c(C)c1NC(=O)c1cc(CC(C)C)on1	S1P1 ag-PAM 76.4
COc1cc(CC(=O)Nc2nccs2)cc(OC)c1OC	JNK3 blocker 23.2
Brc1ccc2ncnc(Nc3ccc(N4CCOCC4)cc3)c2c1	S1P1 ag-PAM 60.9
Nc1cccc(-n2nncc2-c2ccc(Cl)cc2)c1	none (no result: S1P3 agonist, ROCK2 blocker, JNK3 blocker, S1P1 ag-PAM)
COc1ccc(CNC(=O)COc2ccc(S(=O)(=O)NC(C)C)cc2)cc1	none
CCOC(=O)CN1C(=O)C(C)(C)Oc2ccc(C(=O)Nc3ccccc3OC)cc21	S1P1 ag-PAM 89.5
CC(=O)Oc1ccc2cc(-c3nc4ccccc4n3C)c(=O)oc2c1	S1P3 agonist 5.7
COc1ccc2[nH]c3nc(SCc4nnc(-c5ccc(C)cc5)o4)nnc3c2c1	none
CC(C)c1ccc2oc(-c3cc(N)ccc3O)nc2c1	S1P1 ag-PAM 64.3
C/C(=C(\C#N)C(=O)NC1CCCCC1)N(C)C	none
O=C(CN1CCc2ccccc2C1)c1cccs1	none
COC(=O)c1ccc(CSc2nc3scc(-c4cccs4)c3c(=O)[nH]2)o1	MMP13 inh 17.1
Cc1cc(C)nc(-n2nc(C)c3c(=O)[nH]c(C(F)(F)F)nc32)n1	none (no result: S1P3 agonist, ROCK2 blocker, JNK3 blocker, S1P1 ag-PAM)
Cc1c(Br)cc(C(=O)OC2CCN(C)CC2)c(C)c1C	none
Cc1ccc(NC(=O)c2ccc3c(c2)N(CC(=O)N2CCCCC2)C(=O)C(C)(C)O3)cc1	none
c1ccc2c(c1)oc1c(N3CCN(Cc4ccc5c(c4)OCO5)CC3)ncnc12	S1P1 ag-PAM 92.2
CCOC(=O)Nc1ccc(OC)cc1S(=O)(=O)N1CCCCC1	none
Cc1cc(Cn2ccnc2)c(C)cc1Cn1ccnc1	none
Nc1nonc1-n1nncc1-c1ccccc1	PKA kinase inh 28.3 (no result: S1P3 agonist, ROCK2 blocker, JNK3 blocker, S1P1 ag-PAM)
c1ccc(Cn2nnc3c(N4CCN(Cc5ccc6c(c5)OCO6)CC4)ncnc32)cc1	none
CCOC(=O)c1c(NC(=O)Cc2cccs2)sc2c1CCCC2	none
Cc1cccc(NC(=O)C2CCN(c3nccc(C)n3)CC2)c1	none
CCOc1ccc(C(=O)Nc2ccc(Cl)cn2)cc1Cl	S1P1 ag-PAM 72.7
Cc1cc(C(=O)CSc2nnc(-c3cccc(F)c3)n2N)c(C)n1Cc1ccc2c(c1)OCO2	none
CC(C)(C)OC(=O)N[C@@H](Cc1ccccc1)c1nnc(S(=O)(=O)Cc2cccc(F)c2)o1	S1P1 ag-PAM 69.8
COc1ccc(NC(=O)CCCn2c(=O)[nH]c3ccccc3c2=O)cc1	none
O=c1c2ccccc2c(C=NC2CCS(=O)(=O)C2)c(O)n1-c1ccccc1 (configuration not stated)	none
CN(CCO)c1ncnc2nc[nH]c12	ROCK2 blocker 37.0
CNC(=O)c1cc2c(=O)n3cccc(C)c3nc2n1C	none
CCc1cc2c(=O)c(-c3nc4ccccc4n3C)c(COCC(=O)O)oc2cc1O	none
COc1cccc(CC(=O)Nc2nccs2)c1	none
